Assay: Toxicity liver stage against HepG2, at 10uM
Assay type: cell-based
Design: test concentration 10 uM, cell line HepG2-A16-CD81EGFP
Conditions: human, HepG2-A16-CD81EGFP cells; read-out: INHIBITION
How it was run: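 Uninfected HepG2-A16-CD81EGFP cells, 3 × 10^3 per well, 1536-well, plated on prespotted compound at 10 μM final, parasite-free screening media added to match infected plates; puromycin 10 μM positive, DMSO 0.5% negative; run in parallel with 48 h PbLuc assay at 37 °C, 5% CO2; viability by CellTiter-Glo luminescence, normalized to controls.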

| Structure (SMILES) | cytotoxicity at 10 µM |
| --- | --- |
| CN1CCN(C[C@H]2CN3CC[C@H]2C[C@@H]3CNC(=O)c2ccco2)CC1 | -6.35% |
| COc1ccccc1N1CCN(C(=O)COc2c(C)occc2=O)CC1 | -0.426% |
| COc1ccc2c(c1)c(C(=O)Nc1nnn[nH]1)cn2C(C)C | -57.8% |
| Cc1ccccc1C(=O)N1CCN(c2ccc(-n3cncn3)nn2)CC1 | 50.8% |
| O=C(Nc1cnccn1)[C@@H]1C[C@H]2OCC[C@H]2N(c2ncc(F)cn2)C1 | 8.12% |
| CC(C)n1cnc2c1C(C(=O)N1CCCC1)N(S(C)(=O)=O)CC2 (stereo not given) | -5.15% |
| CCC(C)N1CCc2c(C(=O)N(C)Cc3ccccn3)nn(C)c2C1 (stereo not given) | -2.78% |
| CCS(=O)(=O)N1CCn2c(COCC3CCOCC3)cnc2C1C (stereo not given) | 11% |
| CN1CCOCC12CCN(Cc1nccs1)CC2 | 6.46% |
| O=c1cc(CN2CCCC2)nc2n1CCCN(Cc1ccco1)C2 | 4.01% |
| COCCC(=O)N1CC[C@H]2C(=O)N(c3ccsc3)CCO[C@H]2C1 | 10.4% |
| CC(C)C(=O)N1CCCC12CCN(C(=O)c1ccno1)C2 (stereo not given) | 7.49% |
| O=C(NCC1CC1)[C@@H]1C[C@@H]2CCN(Cc3ccccc3)C[C@H]2O1 | 4.21% |
| C[C@H](NC(=O)OC(C)(C)C)c1nnc(S(=O)(=O)Cc2cccc(F)c2)o1 | -6.91% |
| CCOC(=O)CSc1ccc(-c2nc(CC)no2)cn1 | -17.1% |
| CN1CCN(c2ncc3c(=O)n(-c4cccc(F)c4)c(=O)[nH]c3n2)CC1 | -8.85% |
| CC(C)NC(=O)C1CN(C(=O)c2ccc(F)cc2)CC12CCOCC2 (stereo not given) | 1.08% |
| CCN(CC)C(=O)c1ccn(COc2ccc(F)cc2)n1 | 7.55% |
| CCn1nc(C)c2nc(C(C)C)nc(N3CCC(O)CC3)c21 | 1.3% |
| CC(C)n1cc(S(=O)(=O)N2CCCCC2)cn1 | 2.53% |
| OCCN1CCC(c2csc(Nc3cnccn3)n2)CC1 | -4.26% |
| CN(C(=O)c1ccncc1)c1nnc(C2CCOC2)s1 (stereo not given) | 3.57% |

| Structure (SMILES) | cytotoxicity at 10 µM |
| --- | --- |
| CCCC(=O)NCCc1nc(N(C)C)ncc1-c1ccncc1 | 2.92% |
| O=C(C1CCCC1)N1CCCC([C@@H]2C[C@H](C(F)F)n3ncnc3N2)C1 (stereo not given in full) | 4.54% |
| CNc1ncccc1CN1CCN(C)CC(C(=O)N(C)C)C1 (stereo not given) | 16.1% |
| CNC(=O)c1sc2ccccc2c1C1CCN(c2nc(C)cc(C)n2)C1 (stereo not given) | 4.93% |
| CN(C)c1ccc(CC2CCN(c3cnccn3)C2)nn1 (stereo not given) | 2.97% |
| Cc1c(NC(=O)CN2CCC(Oc3cnccn3)CC2)cnn1C | -4.68% |
| Cc1noc(C)c1C(=O)N1CCCC1(C)C(=O)NC1CCCC1 (stereo not given) | -1.33% |
| CNc1ccc(CC2CCCN(C(=O)c3cnco3)C2)nn1 (stereo not given) | -8.55% |
| Cc1occc1C(=O)NCC(=O)N1CCC(COc2ccccc2)CC1 | 12.2% |
| CN(C)C(=O)Cc1ccccc1NCc1noc(-c2ccccc2)n1 | 6.95% |
| COCCn1cc(C(=O)NCCS(N)(=O)=O)c2ccccc21 | 7.01% |
| Cc1nc(C)c(C(C)NCc2c(C(C)C)nn(C)c2N(C)C)s1 (stereo not given) | -8.53% |
| Cc1noc(CSc2ccc(C(F)(F)F)cn2)n1 | -12.5% |
| CCN(CC)c1nc2sc(C(=O)NC(C)(C)C(=O)OC)cc2s1 | 3.58% |
| COc1ccc(NC(=O)N(C)Cc2ccco2)cn1 | -11.8% |
| Cc1cccc(NC(=O)[C@@H]2CCCN2Cc2nc3ccccc3o2)n1 | -4.61% |
| COCc1ccc(C(=O)N2CCOCC2c2ccc(C)o2)cc1 (stereo not given) | -5.48% |
| CSCC(C)(O)CNC(=O)c1cccc(Cl)c1Cl (stereo not given) | 0.126% |
| CC(C)Cc1noc(CN2CCN(C(=O)c3cccs3)CC2)n1 | -14.3% |
| CCCOc1cc(C)ccc1NC(=O)NCCNC(C)=O | -6.58% |
| Cc1ccc(OCCC(=O)NCCCN2CCCC2=O)c(C)c1 | -1.08% |
| FC(F)(F)CN1CCC(CCNc2ncccn2)CC1 | -3.94% |

| Structure (SMILES) | cytotoxicity at 10 µM |
| --- | --- |
| CCN(CC(=O)NCc1nc(C2CC2)no1)Cc1ccc(Cl)cc1 | -2.29% |
| Cn1c(C2CC2)nc2c1CCN(CCc1ccccn1)C2 | 4.59% |
| O=C(COCC1CC1)Nc1ccn(Cc2cccc3cccnc23)n1 | 13.9% |
| CC(C)c1ccc(O)c(C(=O)NC2CCN(c3ncccn3)CC2)c1 | 9.81% |
| CCOC(C)c1nc(Cn2cc(C)cn2)cs1 (stereo not given) | 5.52% |
| COc1nc(C)ccc1CNC(=O)NC(C)Cc1c(C)nn(C)c1C (stereo not given) | 8.37% |
| O=C(O)CN1CCC(c2ccccc2)CC1 | 1.73% |
| CC(C)C(=O)NS(=O)(=O)c1ccc(F)c(C(F)(F)F)c1 | -2.32% |
| O=C(c1cccs1)N1CCN(C(=O)c2ncoc2-c2ccco2)CC1 | 3.82% |
| CCCS(=O)(=O)NCCc1ncc(CC)s1 | -1.56% |
| CS(=O)(=O)N1CCc2c(cccc2NC(=O)CC(F)(F)F)C1 | 5.06% |
| O=c1[nH]c(-c2ccncc2)ncc1-c1ccnc(NC2CCCCC2)n1 | -9.24% |
| COc1cc(OC)cc(C2CC(=O)Nc3c2nc2n3CCCC2)c1 (stereo not given) | -3.99% |
| Cc1cccc(N2CCC3(CCCN3Cc3cn(C)nc3C)CC2)n1 | -4.78% |
| CCc1nc(CN2CC[C@@](O)(CCOC)[C@H](C)C2)cs1 | 10% |
| COc1ccc2c(=O)n(CC3CCCN(C)C3)ccc2c1OC (stereo not given) | -0.391% |
| Cc1nn(C)c2nc(NC(C)c3nnn[nH]3)sc12 (stereo not given) | -0.909% |
| CCc1nccc(CN2CCCC(CNC(=O)c3ccccn3)C2)n1 (stereo not given) | 4.63% |
| CC(C)c1cc(NCC(O)c2ccncc2)n2nccc2n1 (stereo not given) | -1.8% |
| COCc1nc(CNC2CSCCSC2)no1 | 8.33% |
| O=C(c1cccc(-n2cccn2)c1)N1CCCOC(Cn2cccn2)C1 (stereo not given) | -6.58% |
| CCN1CCC(CC(=O)N(C)C(C)c2cncs2)CC1 (stereo not given) | 6.05% |

| Structure (SMILES) | cytotoxicity at 10 µM |
| --- | --- |
| CCCC(=O)N1CCCC(Cn2cc(-c3ccc(F)cc3)nn2)C1 (stereo not given) | 7.88% |
| CN(CC1CCCCO1)S(=O)(=O)c1cccc(C(=O)N2CCOCC2)c1 (stereo not given) | -12.4% |
| CSCCC(=O)N[C@H]1CC[C@H](Nc2nccc(-c3ccncc3)n2)C1 | -0.664% |
| COCCc1noc(Cn2ccc3ccccc3c2=O)n1 | 0.0869% |
| CCc1cc(NCCc2cnccn2)n2nc(C)c(C)c2n1 | 5.18% |
| CN(Cc1n[nH]c2c1CCC2)C(=O)CCc1cc2n(n1)CCCNC2 | -0.861% |
| CCCN(Cc1cccnc1)Cc1ccc(C2CCCCO2)o1 (stereo not given) | 1.97% |
| O=C(CCc1cc(O)no1)N1CCCC(COc2ccc(F)cc2)C1 (stereo not given) | 2.47% |
| CC(C)c1ncc(CN2C[C@@H](CN3CCC(CO)CC3)[C@@H](CO)C2)cn1 | 20% |
| CCC(=O)N1CC[C@@H](c2ccc3ccccc3c2)[C@H](O)C1 | -11.4% |
| NC(=O)C1CCCN(C(=O)c2ccn(-c3ccc(F)cc3)n2)C1 (stereo not given) | -3.63% |
| CCc1ncc2c(n1)CN(Cc1cccc(OCC(N)=O)c1)CC2 | -7.42% |
| Cn1cc(C2CCCN2C(=O)CCCOc2ccc(F)cc2)cn1 (stereo not given) | -17.8% |
| CCCc1noc(CCC(=O)N2CCCC2c2ccc(OC)cc2)n1 (stereo not given) | -0.403% |
| CC(C)c1ncc2c(n1)CN(CC(=O)Nc1ccc(Cl)cn1)CC2 | -1.4% |
| CC(Cn1cccn1)NC(=O)Cc1csc(C(C)C)n1 (stereo not given) | -8.57% |
| Cc1cc(NC(=O)CN2CCCC2c2noc(C)n2)n(C(C)(C)C)n1 (stereo not given) | 1.53% |
| Cc1cnn(CC2CN(Cc3ccccn3)CCO2)c1 (stereo not given) | -2.84% |
| c1ccc(-n2ncc(CN3CCCC(Cn4cncn4)C3)n2)cc1 (stereo not given) | -6.04% |
| c1ccc(-n2cc(CN3CCCCC3Cn3cncn3)nn2)cc1 (stereo not given) | -14.2% |
| O=C(CCc1c(F)cccc1F)NS(=O)(=O)c1ccc2c(c1)OCCO2 | -4.71% |
| COCc1nc(C(=O)N2CCCC2c2cc(C)on2)cs1 (stereo not given) | -5.83% |

| Structure (SMILES) | cytotoxicity at 10 µM |
| --- | --- |
| COc1ccc(C(=O)N(C)Cc2ncc(C)c(OC)c2C)c(OC)c1 | -4.28% |
| COc1c(C2CCCN2Cc2cc(C)no2)c(C)nn1C (stereo not given) | -7.25% |
| OC(CN1CCOCC1)c1ccc(OC(F)(F)F)cc1 (stereo not given) | -9.36% |
| Cc1cc(CN2CCN(C(C)c3nc(C4CC4)no3)CC2)no1 (stereo not given) | 1.35% |
| CCN(Cc1cccc(Cl)c1)Cc1nc2c(cnn2C)c(=O)[nH]1 | 1.01% |
| CNS(=O)(=O)c1ccc(CNC(=O)NCC2CCCO2)cc1 (stereo not given) | 7.12% |
| CCN(CC)C1CCN(C(=O)c2cc3cc(C)cc(C)c3nc2C)CC1 | 0.199% |
| O=C(O)[C@@H]1CCCN1c1nccc(Nc2ccccc2)n1 | 12.2% |
| Cn1cnc2c1C(C(=O)N1CCCC1)N(CC1CC1)CC2 (stereo not given) | 6.37% |
| COc1c(CNC2CCCOc3ccc(F)cc32)c(C(C)C)nn1C (stereo not given) | -5.83% |
| CC(C)NC(=O)N1CC[C@@H](N(C)C)[C@@H]1Cc1ccccc1 | 9.82% |
| Cc1ccc2c(n1)N(C)CCN(C(=O)NC1CC1)C2 | 1.36% |
| Cc1cccc(CN2CCC3(CC2)CC(Oc2cccnc2)C3)n1 | 12.7% |
| CCOC(=O)c1sc2ccsc2c1CN | -1.86% |
| COCCN1CC[C@H](O)[C@@H]1Cc1ccccc1 | -10% |
| Cc1ccc(N2CCC3(CCN(C(=O)c4ccccn4)CC3)CC2)nn1 | 0.255% |
| COCCNC(=O)[C@H]1CC[C@@H]2[C@@H](CCN2c2ncc(F)cn2)O1 | -2.25% |
| COCCNC(=O)[C@@H]1CC[C@@H]2[C@@H](CCN2c2ncc(F)cn2)O1 | -0.554% |
| O=C(C1CC=CC1)N1C[C@@H](OCc2cccnc2)[C@H]2OCCC[C@H]21 | 2.74% |
| CN(C)C(=O)CO[C@H]1CN(Cc2nccs2)[C@@H]2COC[C@H]12 | 5.08% |
| NCC1CCC(C(NC(=O)CC2CCCC2)c2ccccn2)CC1 (stereo not given) | -14.6% |
| Cc1noc(C)c1CN1C[C@H]2CC[C@@H](C1)N(Cc1cc(F)cc(F)c1)C2 | -11.9% |
